Source: ChEMBL document CHEMBL4673245, “Discovery of AZD9833, a Potent and Orally Bioavailable Selective Estrogen Receptor Degrader and Antagonist” (J Med Chem, 2020)
Active and inactive are the calls of the source. The calls are words filed in the database; no cut-off is given here.

Columns and labels:
[1] = target: T1, Estrogen receptor (Homo sapiens) (UniProt P03372); test: Induction of ERalpha degradation in human CAMA1 cells assessed as decrease in ER-alpha level at 0.1 uM by Western blot analysis relative to fulvestrant; assay type: cell-based; design: scale not given: the % may be the effect or the level left; conditions: CAMA-1
T1 sequence (whole entry): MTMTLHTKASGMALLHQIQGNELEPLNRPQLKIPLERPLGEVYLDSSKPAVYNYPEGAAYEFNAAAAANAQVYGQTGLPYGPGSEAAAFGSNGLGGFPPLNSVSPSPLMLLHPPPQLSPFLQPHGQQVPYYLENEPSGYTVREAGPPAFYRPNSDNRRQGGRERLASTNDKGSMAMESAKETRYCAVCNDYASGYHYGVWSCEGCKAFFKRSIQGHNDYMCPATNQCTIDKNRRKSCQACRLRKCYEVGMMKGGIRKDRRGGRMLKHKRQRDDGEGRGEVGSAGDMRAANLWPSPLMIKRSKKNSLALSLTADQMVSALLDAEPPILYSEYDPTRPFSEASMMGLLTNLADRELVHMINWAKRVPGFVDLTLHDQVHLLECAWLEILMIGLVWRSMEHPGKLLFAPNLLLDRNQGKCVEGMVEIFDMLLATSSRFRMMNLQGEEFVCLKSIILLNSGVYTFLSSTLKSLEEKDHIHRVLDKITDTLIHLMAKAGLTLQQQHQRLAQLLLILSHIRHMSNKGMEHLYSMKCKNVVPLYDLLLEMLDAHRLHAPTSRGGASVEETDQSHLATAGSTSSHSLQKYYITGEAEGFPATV
Procedure, shortened: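 Western blot for ERα in MCF-7 and CAMA-1 cells after treatment at 0.1 µM. ER level is expressed as % degradation relative to fulvestrant, from a single experiment (n = 1).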

[2] = target: T1, Estrogen receptor (Homo sapiens); test: Induction of ERalpha degradation in human MCF7 cells assessed as decrease in ER-alpha level at 0.1 uM by Western blot analysis relative to fulvestrant; assay type: cell-based; design: scale not given: the % may be the effect or the level left
[3] = Intrinsic clearance in human hepatocytes assessed per million cells; assay type: ADME, cell-based, Hepatocyte; conditions: read-out: CLH
Procedure, shortened: (§1)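 Hepatocyte intrinsic clearance measured from DMSO stock in isolated hepatocytes diluted to 1x10⁶ cells/mL; rate expressed as µl/min/10⁶ cells.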

[4] = Intrinsic clearance in rat hepatocytes assessed per million cells; assay type: ADME, cell-based, Hepatocyte; conditions: read-out: CLH; procedure, shortened: as §1
[5] = Fraction unbound in human plasma by equilibrium dialysis method; assay type: ADME, cell-free
Procedure, shortened: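 Fraction unbound measured from DMSO stock by equilibrium dialysis in 10% human plasma.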

[6] = Lipophilicity, log D of the compound in buffer and octanol at pH 7.4 by shake flask method; assay type: physicochemical
Procedure, shortened: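 logD at pH 7.4 by shake flask, buffer/octanol volume ratio 100:1.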

[7] = target: T1, Estrogen receptor (Homo sapiens); test: Induction of ERalpha degradation in human MCF7 cells assessed as maximum degradation incubated for 18 to 24 hrs by Alexa fluor 488/Hoechst staining based immunofluorescence imaging analysis relative to fulvestrant; assay type: cell-based; conditions: time lower […], time upper […]
Estrogen receptor [8] = target: T2, Estrogen receptor (Homo sapiens, UniProt P03372); test: Induction of ERalpha degradation in human MCF7 cells assessed as decrease in ER-alpha level incubated for 18 to 24 hrs by Alexa fluor 488/Hoechst staining based immunofluorescence imaging analysis; assay type: cell-based
T2 sequence (P03372 whole entry): T1 sequence (whole entry)
Procedure, shortened: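 ER degradation in MCF-7 cells via cellular degradation assay; n ≥ 2, degradation also expressed as %Dmax relative to fulvestrant.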

Estrogen receptor [9] = target: T2, Estrogen receptor; test: Displacement of fluormone ES2 green reagent from human GST-tagged ERalpha LBD (282 to 595 residues) expressed in baculovirus infected insect cells incubated for 1 hrs by TR-FRET Lanthascreen assay
MCF7 = test: Antitumor activity against human […] cells xenografted in CB17 SCID mouse assessed as tumor regression at 5 mg, po administered via gavage three times a week for 21 days; assay type: functional, organism-based; conditions: time 21.0 day
Mus musculus = test: In vivo antagonist activity at ERalpha in human MCF7 cells xenografted CB17 SCID mouse assessed as decrease in PR expression level at 5 mg, po administered via gavage three times a week for 21 days measured 24 hrs post last dose by Western blot analysis; assay type: functional, organism-based; conditions: time 21.0 day
[10] = target: Voltage-gated inwardly rectifying potassium channel KCNH2 (Homo sapiens, UniProt Q12809); test: Inhibition of human ERG by plate-based planar patch clamp technique
Sequence of Voltage-gated inwardly rectifying potassium channel KCNH2 (Q12809 whole entry): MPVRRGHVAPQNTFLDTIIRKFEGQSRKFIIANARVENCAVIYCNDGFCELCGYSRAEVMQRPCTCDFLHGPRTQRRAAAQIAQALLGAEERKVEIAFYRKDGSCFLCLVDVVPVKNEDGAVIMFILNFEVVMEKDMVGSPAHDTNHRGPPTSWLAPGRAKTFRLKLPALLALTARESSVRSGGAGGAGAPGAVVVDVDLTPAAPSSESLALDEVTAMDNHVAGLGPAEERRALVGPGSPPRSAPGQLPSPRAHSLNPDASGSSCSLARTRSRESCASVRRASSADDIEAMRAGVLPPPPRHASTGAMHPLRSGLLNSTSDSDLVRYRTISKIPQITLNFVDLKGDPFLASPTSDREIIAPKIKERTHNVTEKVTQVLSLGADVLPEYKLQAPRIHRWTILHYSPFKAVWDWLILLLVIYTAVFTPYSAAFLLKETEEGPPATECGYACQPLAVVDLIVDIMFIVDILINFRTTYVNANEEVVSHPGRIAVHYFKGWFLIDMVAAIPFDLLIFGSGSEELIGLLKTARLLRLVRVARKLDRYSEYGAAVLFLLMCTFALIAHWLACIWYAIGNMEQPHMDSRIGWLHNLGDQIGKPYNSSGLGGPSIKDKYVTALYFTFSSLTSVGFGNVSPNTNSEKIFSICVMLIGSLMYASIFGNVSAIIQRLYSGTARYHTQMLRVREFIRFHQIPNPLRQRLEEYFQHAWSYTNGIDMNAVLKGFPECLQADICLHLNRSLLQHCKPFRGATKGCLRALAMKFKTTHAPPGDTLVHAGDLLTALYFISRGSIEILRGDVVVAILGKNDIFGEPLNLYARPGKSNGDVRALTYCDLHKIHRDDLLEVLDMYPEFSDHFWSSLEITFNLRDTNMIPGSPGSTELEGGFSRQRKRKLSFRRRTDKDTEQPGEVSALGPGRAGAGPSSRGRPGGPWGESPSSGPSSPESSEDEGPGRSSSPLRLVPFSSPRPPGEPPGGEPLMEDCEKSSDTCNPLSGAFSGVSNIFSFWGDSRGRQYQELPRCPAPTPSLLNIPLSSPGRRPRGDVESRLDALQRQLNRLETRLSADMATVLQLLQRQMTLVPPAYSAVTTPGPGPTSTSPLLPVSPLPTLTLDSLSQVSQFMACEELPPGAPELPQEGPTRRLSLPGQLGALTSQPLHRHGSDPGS
Procedure, shortened: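 hERG tail current inhibition recorded on a plate-based planar patch clamp system; IC50 reported.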

Cytochrome P450 2C9 = Cytochrome P450 2C9 (Homo sapiens, UniProt P11712); test: Inhibition of CYP2C9 in human liver microsomes; assay type: ADME; conditions: human, microsomes
Sequence of Cytochrome P450 2C9 (P11712 whole entry, canonical isoform): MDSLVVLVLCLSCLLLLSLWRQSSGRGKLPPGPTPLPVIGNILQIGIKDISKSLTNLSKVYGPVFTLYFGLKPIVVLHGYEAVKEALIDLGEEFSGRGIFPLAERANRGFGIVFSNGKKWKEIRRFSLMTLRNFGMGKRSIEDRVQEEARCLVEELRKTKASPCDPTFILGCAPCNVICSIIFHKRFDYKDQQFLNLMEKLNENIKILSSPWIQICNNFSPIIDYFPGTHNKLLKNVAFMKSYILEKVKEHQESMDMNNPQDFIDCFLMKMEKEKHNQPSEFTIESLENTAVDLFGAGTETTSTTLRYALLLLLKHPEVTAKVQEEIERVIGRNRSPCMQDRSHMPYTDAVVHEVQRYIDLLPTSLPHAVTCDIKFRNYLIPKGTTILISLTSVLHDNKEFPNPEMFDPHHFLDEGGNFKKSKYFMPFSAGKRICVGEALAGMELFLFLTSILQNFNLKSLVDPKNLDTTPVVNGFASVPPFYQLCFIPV
Procedure, shortened: (§2)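 High-throughput human liver microsome panel of five CYP isoforms; inhibition reported as IC50.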

Cytochrome P450 2C19 = Cytochrome P450 2C19 (Homo sapiens, UniProt P33261); test: Inhibition of CYP2C19 in human liver microsomes; assay type: ADME; conditions: human, microsomes; procedure, shortened: as §2
Sequence of Cytochrome P450 2C19 (P33261 whole entry): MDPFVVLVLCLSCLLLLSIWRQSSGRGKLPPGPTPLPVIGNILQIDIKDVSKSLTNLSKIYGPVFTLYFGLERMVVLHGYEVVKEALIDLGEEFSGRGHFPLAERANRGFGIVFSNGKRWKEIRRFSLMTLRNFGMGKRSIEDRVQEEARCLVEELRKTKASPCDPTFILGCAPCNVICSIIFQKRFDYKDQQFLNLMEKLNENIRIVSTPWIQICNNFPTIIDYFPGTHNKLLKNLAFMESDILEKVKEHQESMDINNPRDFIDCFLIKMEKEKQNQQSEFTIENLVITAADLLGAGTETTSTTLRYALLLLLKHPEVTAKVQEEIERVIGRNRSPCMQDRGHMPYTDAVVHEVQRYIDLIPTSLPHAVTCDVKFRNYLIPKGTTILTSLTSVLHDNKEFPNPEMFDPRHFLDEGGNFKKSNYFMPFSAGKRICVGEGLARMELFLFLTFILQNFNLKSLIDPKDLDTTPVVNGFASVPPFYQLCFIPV

Cytochrome P450 1A2 = target: T3, Cytochrome P450 1A2 (Homo sapiens, UniProt P05177); test: Inhibition of CYP1A2 in human liver microsomes; assay type: ADME; conditions: human, microsomes; procedure, shortened: as §2
T3 sequence (P05177 whole entry): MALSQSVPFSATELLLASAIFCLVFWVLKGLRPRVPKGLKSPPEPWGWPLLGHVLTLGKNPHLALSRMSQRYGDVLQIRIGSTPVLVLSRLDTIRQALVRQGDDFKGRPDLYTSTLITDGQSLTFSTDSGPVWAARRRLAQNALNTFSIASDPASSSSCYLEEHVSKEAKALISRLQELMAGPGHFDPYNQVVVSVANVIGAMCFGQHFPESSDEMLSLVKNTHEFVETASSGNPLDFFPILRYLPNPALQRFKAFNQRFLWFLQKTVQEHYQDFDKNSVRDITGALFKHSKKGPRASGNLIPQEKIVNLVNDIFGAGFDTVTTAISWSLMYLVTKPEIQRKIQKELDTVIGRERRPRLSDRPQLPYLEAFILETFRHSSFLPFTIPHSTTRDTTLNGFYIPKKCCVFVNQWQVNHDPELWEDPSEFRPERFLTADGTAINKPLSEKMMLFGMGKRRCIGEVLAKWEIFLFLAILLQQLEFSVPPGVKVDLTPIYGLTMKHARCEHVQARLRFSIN

[11] = Dissociation constant, dibasic pKa of compound in 0.1 M potassium chloride in presence of piperidine by UV-vis spectroscopy; assay type: physicochemical
[12] = Oral bioavailability in rat at 1 mg/kg; assay type: ADME, organism-based; conditions: in vivo
Procedure, shortened: (§3)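 Rat PK: single IV dose 0.5 mg/kg and oral dose 1 mg/kg, formulated in 5% DMSO:95% hydroxypropyl-β-cyclodextrin (30% w/v), dosed at 1 mL/kg IV and 4 mL/kg PO.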

[13] = Half-life in rat at 0.5 mg/kg, iv or 1 mg/kg, po; assay type: ADME, organism-based; conditions: in vivo; procedure, shortened: as §3
[14] = Volume of distribution at steady state in rat at 0.5 mg/kg, iv or 1 mg/kg, po; assay type: ADME, organism-based; conditions: in vivo, read-out: Vdss
Procedure, shortened: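 Rat dosed IV at 0.5 mg/kg and PO at 1 mg/kg, both formulated in 5% DMSO:95% hydroxypropyl-β-cyclodextrin (30% w/v), at 1 mL/kg IV and 4 mL/kg PO. Vdss (L/kg) derived from the pharmacokinetic profile after dosing.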

[15] = Clearance in rat at 0.5 mg/kg, iv or 1 mg/kg, po; assay type: ADME, organism-based; conditions: in vivo; procedure, shortened: as §3
Cytochrome P450 3A4 = Cytochrome P450 3A4 (Homo sapiens, UniProt P08684); test: Inhibition of CYP3A4 in human liver microsomes; assay type: ADME; procedure, shortened: as §2
Sequence of Cytochrome P450 3A4 (P08684 whole entry): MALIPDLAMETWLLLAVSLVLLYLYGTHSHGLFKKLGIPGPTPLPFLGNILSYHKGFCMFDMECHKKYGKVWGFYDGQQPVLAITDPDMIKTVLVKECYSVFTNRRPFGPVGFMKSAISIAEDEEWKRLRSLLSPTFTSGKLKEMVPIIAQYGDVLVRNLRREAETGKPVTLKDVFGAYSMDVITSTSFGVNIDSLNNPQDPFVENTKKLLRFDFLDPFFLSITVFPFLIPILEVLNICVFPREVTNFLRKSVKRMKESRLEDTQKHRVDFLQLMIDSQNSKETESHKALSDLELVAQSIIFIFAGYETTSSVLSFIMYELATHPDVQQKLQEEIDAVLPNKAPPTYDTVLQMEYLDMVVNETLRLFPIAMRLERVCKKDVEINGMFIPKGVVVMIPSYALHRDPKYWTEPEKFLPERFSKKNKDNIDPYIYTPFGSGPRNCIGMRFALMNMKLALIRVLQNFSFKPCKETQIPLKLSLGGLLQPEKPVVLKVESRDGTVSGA

Cytochrome P450 2D6 = Cytochrome P450 2D6 (Homo sapiens, UniProt P10635); test: Inhibition of CYP2D6 in human liver microsomes; assay type: ADME; procedure, shortened: as §2
Sequence of Cytochrome P450 2D6 (P10635 whole entry): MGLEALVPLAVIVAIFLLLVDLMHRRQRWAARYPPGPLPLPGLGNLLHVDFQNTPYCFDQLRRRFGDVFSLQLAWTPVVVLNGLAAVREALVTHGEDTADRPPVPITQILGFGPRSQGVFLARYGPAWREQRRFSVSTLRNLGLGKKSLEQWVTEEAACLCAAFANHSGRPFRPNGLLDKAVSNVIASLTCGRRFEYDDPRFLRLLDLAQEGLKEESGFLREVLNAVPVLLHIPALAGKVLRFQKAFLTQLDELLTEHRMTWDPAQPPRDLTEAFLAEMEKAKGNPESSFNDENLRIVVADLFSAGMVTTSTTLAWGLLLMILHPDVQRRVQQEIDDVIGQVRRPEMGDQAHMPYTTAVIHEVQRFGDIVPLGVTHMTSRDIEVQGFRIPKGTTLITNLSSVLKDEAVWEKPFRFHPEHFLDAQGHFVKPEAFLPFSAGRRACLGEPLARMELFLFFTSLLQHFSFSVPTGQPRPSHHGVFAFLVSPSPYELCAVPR

[16] = Dissociation constant, dibasic pKa of compound in 0.1 M potassium chloride in presence of azetidine by UV-vis spectroscopy; assay type: physicochemical
[17] = Fraction unbound in dog plasma; assay type: ADME, cell-free, Canis lupus familiaris
[18] = Fraction unbound in mouse plasma; assay type: ADME, cell-free
[19] = Fraction unbound in rat plasma; assay type: ADME, cell-free
[20] = Solubility of compound in phosphate buffer at pH 7.4 incubated for 24 hrs at 25 degree C; assay type: physicochemical
Procedure, shortened: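 Aqueous phosphate buffer pH 7.4, compound added from DMSO stock, equilibrated 24 h at 25 °C.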

| SMILES | Activity [1] [%] | Activity [2] [%] | hepatocyte CLint [3] [µL/min/1e6 cells] | hepatocyte CLint [4] [µL/min/1e6 cells] | fraction unbound [5] | logD [6] | Emax [7] [%] | IC50 (Estrogen receptor [8]) [nM] | IC50 (Estrogen receptor [9]) [nM] | IC50 [10] [nM] | other results |
| --- | --- | --- | --- | --- | --- | --- | --- | --- | --- | --- | --- |
| C[C@@H]1Cc2c(ccc3[nH]ccc23)[C@@H](c2ccc(NC3CN(CCCF)C3)cn2)N1CC(F)(F)F | 85 | 98 | 3 | 10 | 0.073 | 3.2 | 98 | 0.158 | 3.16 | – | – |
| C[C@]12CC[C@@H]3c4ccc(O)cc4C[C@@H](CCCCCCCCC[S+]([O-])CCCC(F)(F)C(F)(F)F)[C@H]3[C@@H]1CC[C@@H]2O (stereo partly drawn) | – | – | – | – | – | – | – | – | – | – | Activity (MCF7): Active; Activity (Mus musculus): Active |
| C[C@@H]1Cc2c(ccc3[nH]ncc23)[C@@H](c2ccc(OCCN3CC(CF)C3)cn2)N1CC(F)(F)F | 80 | 91 | 3 | 45 | 0.22 | 3 | 96 | 0.398 | 1.26 | – | – |
| C[C@@H]1Cc2c(ccc3[nH]ncc23)[C@@H](c2ccc(N[C@H]3CCN(CCCF)C3)cn2)N1CC(F)(F)F | 104 | 95 | 5 | 22 | 0.18 | 3 | 99 | 0.126 | 2.51 | 13000 | – |
| COc1cc(NC2CN(CCCF)C2)ccc1[C@@H]1c2ccc3[nH]ncc3c2C[C@@H](C)N1CC1(F)CC1 | 84 | 89 | – | 7 | 0.34 | – | 96 | 0.316 | 7.94 | – | inhibition (INH) (Cytochrome P450 2C9): Not Active; inhibition (INH) (Cytochrome P450 2C19): Not Active; inhibition (INH) (Cytochrome P450 1A2): Not Active; pKa [11]: 7.8; bioavailability [12]: 3%; half-life [13]: 11 h; Vd [14]: 71 L/kg; clearance [15]: 125 mL/min/kg; IC50 (Cytochrome P450 3A4): 11000 nM; IC50 (Cytochrome P450 2D6): 1200 nM; pKa [16]: 8.7; fraction unbound [17]: 0.22; fraction unbound [18]: 0.39; fraction unbound [19]: 0.51; solubility at 24 h [20]: > 900 µM |
| C[C@@H]1Cc2c(ccc3[nH]ncc23)[C@@](C)(c2ccc(NC3CN(CCCF)C3)cn2)N1CC(F)F | – | – | – | 114 | 0.1 | – | 96 | 1 | 10 | 13000 | – |
